For assay [1], the target named is T1, Nucleotide-binding oligomerization domain-containing protein 1 (Homo sapiens) (UniProt Q9Y239).
T1 sequence (whole entry): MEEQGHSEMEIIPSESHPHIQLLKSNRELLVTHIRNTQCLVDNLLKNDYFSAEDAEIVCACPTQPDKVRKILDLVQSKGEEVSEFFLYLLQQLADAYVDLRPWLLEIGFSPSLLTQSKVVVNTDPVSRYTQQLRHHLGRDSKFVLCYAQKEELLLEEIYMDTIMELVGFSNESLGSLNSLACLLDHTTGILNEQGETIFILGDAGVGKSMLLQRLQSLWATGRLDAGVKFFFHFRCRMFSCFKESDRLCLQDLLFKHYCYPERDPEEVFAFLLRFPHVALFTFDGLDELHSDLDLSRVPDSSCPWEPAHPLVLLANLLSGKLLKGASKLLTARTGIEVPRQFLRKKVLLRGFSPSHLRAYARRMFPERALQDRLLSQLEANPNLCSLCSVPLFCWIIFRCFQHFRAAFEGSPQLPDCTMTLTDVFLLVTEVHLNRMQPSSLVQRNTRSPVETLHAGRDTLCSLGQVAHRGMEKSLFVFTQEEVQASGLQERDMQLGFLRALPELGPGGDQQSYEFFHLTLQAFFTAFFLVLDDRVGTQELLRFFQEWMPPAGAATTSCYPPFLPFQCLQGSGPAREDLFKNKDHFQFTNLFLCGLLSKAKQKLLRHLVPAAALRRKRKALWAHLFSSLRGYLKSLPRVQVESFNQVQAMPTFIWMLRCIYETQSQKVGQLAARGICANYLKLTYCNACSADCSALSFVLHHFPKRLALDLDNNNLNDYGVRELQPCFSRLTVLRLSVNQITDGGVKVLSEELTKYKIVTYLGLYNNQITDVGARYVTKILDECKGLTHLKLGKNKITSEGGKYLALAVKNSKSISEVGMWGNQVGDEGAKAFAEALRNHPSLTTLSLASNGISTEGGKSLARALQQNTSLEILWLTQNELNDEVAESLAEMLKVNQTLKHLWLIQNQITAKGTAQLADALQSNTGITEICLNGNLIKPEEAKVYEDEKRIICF
The assay can be described thus: Antagonist activity at human NOD1 expressed in HEK-Blue cells assessed as inhibition of C12-iE-DAP-stimulated cell activation at 10 uM preincubated for 3 hrs followed by C12-iE-DAP addition measured after 20 hrs by SEAP reporter gene assay. In kind it is cell-based. The method, boiled down: (§1)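 HEK-Blue hNOD1 or hNOD2 cells preincubated with compound 3 h, then stimulated 20 h with C12-iE-DAP 50 ng/mL (NOD1) or MDP 100 ng/mL (NOD2); SEAP in supernatant quantified. Primary screen at 10 μM, hits repeated in triplicate; IC50 from dose-response, mean ± SD (n = 3), only for compounds reaching ≥50% inhibition at the screening concentration.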
For orientation: Reporter assays use an easily measured gene product as a stand-in for the process of interest.

In assay [2] the target is Nucleotide-binding oligomerization domain-containing protein 2 (Homo sapiens, UniProt Q9HC29). As to the kind of experiment: Antagonist activity at human NOD2 expressed in HEK-Blue cells assessed as inhibition of MDP-stimulated cell activation at 10 uM preincubated for 3 hrs followed by MDP addition measured after 20 hrs by SEAP reporter gene assay. Type of assay: cell-based. A digest of the protocol:
as §1

Data on 25 molecules can be found in ChEMBL document CHEMBL4014339, “Discovery of 1,4-Benzodiazepine-2,5-dione (BZD) Derivatives as Dual Nucleotide Binding Oligomerization Domain Containing 1/2 (NOD1/NOD2) Antagonists Sensitizing Paclitaxel (PTX) To Suppress Lewis Lung Carcinoma (LLC) Growth in Vivo” (J Med Chem, 2017).

Structures are written as SMILES.

Chain of Nucleotide-binding oligomerization domain-containing protein 2 (Q9HC29 whole entry, the tested form may be a part): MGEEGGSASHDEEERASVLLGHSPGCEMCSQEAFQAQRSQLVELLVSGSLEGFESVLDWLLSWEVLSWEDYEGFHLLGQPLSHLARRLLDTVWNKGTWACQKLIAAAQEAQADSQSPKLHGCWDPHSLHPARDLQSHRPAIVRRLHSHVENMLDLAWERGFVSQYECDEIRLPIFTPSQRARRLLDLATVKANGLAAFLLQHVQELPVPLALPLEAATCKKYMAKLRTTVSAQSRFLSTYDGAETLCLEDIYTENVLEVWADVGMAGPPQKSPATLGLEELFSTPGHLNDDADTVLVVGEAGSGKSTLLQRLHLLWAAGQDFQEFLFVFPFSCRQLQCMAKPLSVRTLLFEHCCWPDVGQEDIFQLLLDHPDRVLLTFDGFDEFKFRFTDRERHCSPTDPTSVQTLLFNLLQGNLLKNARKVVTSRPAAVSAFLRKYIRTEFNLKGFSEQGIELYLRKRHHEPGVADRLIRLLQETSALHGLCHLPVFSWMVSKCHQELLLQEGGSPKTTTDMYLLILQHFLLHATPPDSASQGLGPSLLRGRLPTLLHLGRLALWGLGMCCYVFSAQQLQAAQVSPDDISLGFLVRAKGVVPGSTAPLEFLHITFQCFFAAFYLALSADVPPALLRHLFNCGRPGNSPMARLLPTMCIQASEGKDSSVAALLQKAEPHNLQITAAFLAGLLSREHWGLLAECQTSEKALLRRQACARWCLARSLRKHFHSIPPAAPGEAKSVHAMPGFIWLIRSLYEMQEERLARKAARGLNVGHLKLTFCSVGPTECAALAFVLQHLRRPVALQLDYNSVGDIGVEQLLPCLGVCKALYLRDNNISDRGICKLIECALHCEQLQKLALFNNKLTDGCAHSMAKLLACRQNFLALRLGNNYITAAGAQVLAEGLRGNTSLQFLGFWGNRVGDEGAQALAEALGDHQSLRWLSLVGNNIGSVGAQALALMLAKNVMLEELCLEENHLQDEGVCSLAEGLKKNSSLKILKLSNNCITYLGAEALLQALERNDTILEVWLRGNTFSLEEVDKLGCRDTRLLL

Usually inhibition stands for the relative decrease from the control value, in per cent. `C=CC(=O)Nc1cc2c(cc1Oc1cccc(N(C)C)c1)C(=O)N[C@H](CCC(=O)OC)C(=O)N2`: the inhibition in assay [1] worked out at 82.1%; in assay [2], 91.9%. The corresponding values for `CCN(CC)C(=O)CC[C@H]1NC(=O)c2cc(Cl)ccc2NC1=O` are -0.11% and 21.5%. For `CCCCCCCCCN1C(=O)[C@@H](CCC(=O)N2CCOCC2)N(C)C(=O)c2ccc(Cl)cc21` the same measures were 29.7% and 17.8%.

In the case of `COC(=O)CCC1NC(=O)c2cc(Cl)ccc2N(C)C1=O` (stereo unspecified), in assay [2], the inhibition came to 1.87%. Still for that read-out and setting: then `COC(=O)CC[C@H]1NC(=O)c2cc(OC)c(NC(=O)c3cc(C(F)(F)F)cc(C(F)(F)F)c3)cc2NC1=O`, with -5.32%. With `O=C(O)CC[C@H]1NC(=O)c2cc(Oc3cccc4ccccc34)c(NC(=O)/C=C\c3ccc(F)cc3Cl)cc2NC1=O`, the inhibition in assay [1] was determined as 3.86%; in assay [2], 7.76%. For `CCCCCCCCCCN1C(=O)C(CCC(=O)OC)NC(=O)c2cc(Cl)ccc21` (stereo unspecified) the same measures were 2.54% and -2.7%. For `COC(=O)CC[C@H]1NC(=O)c2cc(Oc3cccc4ccccc34)c(NC(=O)C3CC3)cc2NC1=O` the same measures were 6.34% and -0.3%. For the molecule `COC(=O)CCC1NC(=O)c2cc(Cl)ccc2N(CC2CC2)C1=O` (stereo unspecified), the inhibition in assay [1] was -3.06%; in assay [2], -2.7%. The corresponding values for `CCN(CC)C(=O)CC[C@@H]1C(=O)N(CC2CC2)c2cc(Cl)ccc2C(=O)N1C` are -8.85% and 1.38%. The corresponding values for `NC(=O)CC[C@H]1NC(=O)c2cc(Oc3cccc4ccccc34)c(NC(=O)C3CC3)cc2NC1=O` are 41.6% and 28.7%. The corresponding values for `COC(=O)CC[C@H]1NC(=O)c2cc(Oc3ccc(C)c(C)c3)c(NC(=O)COCc3ccccc3)cc2NC1=O` are 73.8% and 54.4%. Turning to `CCCCCCCCCCCCNC(=O)CC[C@H]1NC(=O)c2cc(N3CCOCC3)c(NC(=O)C3CC3)cc2NC1=O`, the inhibition in assay [1] was -0.69%; in assay [2] it was 7.9%. For `COC(=O)CC[C@H]1NC(=O)c2cc(Oc3cccc4ccccc34)c(NC(=O)/C=C\c3ccc(F)cc3Cl)cc2NC1=O` the same measures were 37.9% and 34.2%.

For the molecule `O=C(CC[C@H]1NC(=O)c2cc(N3CCOCC3)c(NC(=O)C3CC3)cc2NC1=O)NC1CCCc2ccccc21` (stereo partly specified), the inhibition in assay [1] stood at 22.6%; in assay [2] it was 27.1%. The corresponding values for `CCCCN(CCCC)c1cc2c(cc1NC(=O)/C=C/c1ccc(F)cc1Cl)NC(=O)[C@@H](CCC(=O)OC)NC2=O` are 76.5% and 60.8%. For `CCCCCCCCCCCCNCC(=O)Nc1cc2c(cc1Oc1cccc(N(C)C)c1)C(=O)N[C@H](CCC(=O)OC)C(=O)N2` the same measures were 7.37% and -3.92%. As for `CCCCCCCCCN1C(=O)[C@@H](CCC(=O)NCc2cccnc2)N(C)C(=O)c2ccc(Cl)cc21`, the values for the inhibition in assay [1] and in assay [2] were 54.8% and 30.9%, respectively. As to `CN(C)c1cccc(Oc2cc3c(cc2NC(=O)COCc2ccccc2)NC(=O)[C@@H](CCC(N)=O)NC3=O)c1`, the inhibition in assay [2] is 3.93%. Consider `CCN(CC)C(=O)CC[C@@H]1C(=O)N(CCC(C)C)c2cc(Cl)ccc2C(=O)N1C`, for which the inhibition in assay [1] was -7.62%. `CCN(CC)C(=O)CC[C@@H]1C(=O)Nc2cc(Cl)ccc2C(=O)N1C`: the inhibition in assay [2] is -7.53%. Same read-out and setting: then `CCN(CC)C(=O)CC[C@H]1NC(=O)c2cc(Oc3cccc4ccccc34)c(NC(=O)/C=C\c3ccc(F)cc3Cl)cc2NC1=O`, with 1.94%; and `COC(=O)CC[C@@H]1C(=O)Nc2cc(Cl)ccc2C(=O)N1C`, with -1.87%; and `O=C(CC[C@H]1NC(=O)c2cc(N3CCOCC3)c(NC(=O)C3CC3)cc2NC1=O)NCCC1=CCCCC1`, with -2.95%. The same measure, in the same setting: then `Cc1ccc(Oc2cc3c(cc2NC(=O)C2CC2)NC(=O)[C@@H](CCC(=O)O)NC3=O)cc1C`, with -3.78%.
